Here are results for 27 molecules from ChEMBL document CHEMBL4043143, “2-N-Arylthiazole inhibitors of Mycobacterium tuberculosis” (Bioorg Med Chem Lett, 2017).

The term pIC50 denotes the IC50 on a negative log10 scale, so that one unit is a factor of ten. Lower therefore signals a large IC50. The term half-life denotes how long it takes for the measured level to halve. The low end stands for fast loss, the high end for slow loss. The clearance is a measure of how efficiently the substance is removed, as volume per time. Read a low clearance as inefficient removal.

The nature of data set [1]: Metabolic stability in rat liver microsomes assessed as compound remaining at 1 uM measured after 30 mins. Format: ADME, microsome. As to conditions: read-out: Stability.
Data set [2] deals with Mycobacterium tuberculosis. As to the kind of experiment: Antitubercular activity against Mycobacterium tuberculosis H37Ra infected in THP-1 macrophages measured after 5 days post infection by luciferase reporter gene assay. Format: functional. The following applies: THP-1, 120 h. The procedure, abridged: (§1)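 Firefly luciferase reporter Mtb infected THP-1 cells. Bacterial growth was read by luminescence five days post-infection, and the value was reported as the 50% inhibitory concentration. The assay medium used glucose and glycerol as the carbon source.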
Background: Reporter assays use an easily measured gene product as a stand-in for the process of interest.

Data set [3] in a line: Half life in mouse at 3 mg/kg, po or 1 mg/kg, iv. It counts as ADME, organism-based. The following applies: in vivo. In a few lines:
(§2)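 Mouse pharmacokinetics after 3 mg/kg oral or 1 mg/kg intravenous dosing. Clearance is in mL/min/kg. AUC is in μg*h/mL, with oral exposure normalised to the actual dose.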

In data set [4] the test system is Mus musculus. Briefly: Dose normalized AUC in mouse at 3 mg/kg, po or 1 mg/kg, iv. It counts as ADME, organism-based. The following applies: in vivo. In a few lines: as §2
Data set [5] in a line: Clearance in mouse at 1 mg/kg, iv. The following applies: in vivo. Format: ADME, organism-based. In a few lines: as §2
Data set [6] deals with Mycobacterium tuberculosis. As to the kind of experiment: Antitubercular activity against Mycobacterium tuberculosis H37Ra BSL2 cultured in broth. Format: functional. In a few lines:
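BSL2 H37Ra broth assay. MIC was taken as the concentration (μM) giving 70% growth inhibition versus control wells.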

Data set [7] relates to Mycobacterium tuberculosis. As to the kind of experiment: Antitubercular activity against Mycobacterium tuberculosis Erdman BSL3 infected in THP-1 macrophages using middlebrook 7H12 broth media after 5 days post infection by luciferase reporter gene assay. Format: functional, Mycobacterium tuberculosis str. Erdman = ATCC 35801. As to conditions: BSL3, THP-1, 120 h.
The test system of data set [8] is Mycobacterium tuberculosis. Briefly: Antitubercular activity against Mycobacterium tuberculosis Erdman BSL3 infected in BALB/c mouse assessed as reduction in colony forming units in lung homogenates at 100 mg/kg administered daily via oral gavage for 5 days per week for 4 weeks. Format: functional, organism-based. As to conditions: Mycobacterium tuberculosis str. Erdman = ATCC 35801. In a few lines:
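BALB/c mice were infected intranasally with 10^6 cfu of the Erdman isolate, six mice per group. Dosing was 100 mg/kg daily, 5 days/week, for four weeks. Lung homogenates were plated for cfu. An early-control group was killed at the start of therapy to set the infection load, and a late-control group marked the endpoint and confirmed virulence. Rifampin at 10 mg/kg was the positive control.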

The subject of data set [9] is Mycobacterium tuberculosis. As to the kind of experiment: Antitubercular activity against Mycobacterium tuberculosis H37Rv BSL3 infected in THP-1 macrophages using middlebrook 7H12 broth media after 5 days post infection by luciferase reporter gene assay. Format: functional. The following applies: H37Rv BSL3, THP-1, 120 h.
Data set [10] relates to Mycobacterium tuberculosis. As to the kind of experiment: Antitubercular activity against Mycobacterium tuberculosis H37Ra BSL2 infected in THP-1 macrophages after 5 days post infection by luciferase reporter gene assay. Format: functional. As to conditions: H37Ra BSL2, THP-1, 120 h. In a few lines:
as §1

Data set [11] relates to Mycobacterium tuberculosis. Briefly: Antitubercular activity against Mycobacterium tuberculosis H37Rv BSL3 infected in THP-1 macrophages under anaerobic condition after 5 days post infection by luciferase reporter gene assay. Format: functional. The following applies: H37Rv BSL3, THP-1, 120 h.
Data set [12] deals with Mycobacterium tuberculosis. Briefly: Antitubercular activity against Mycobacterium tuberculosis Erdman BSL3 infected in THP-1 macrophages using middlebrook 7H9 broth media after 5 days post infection by luciferase reporter gene assay. It counts as functional, Mycobacterium tuberculosis str. Erdman = ATCC 35801. The following applies: BSL3, 120 h.
Data set [13] has as its system Mycobacterium tuberculosis. As to the kind of experiment: Antitubercular activity against Mycobacterium tuberculosis H37Rv BSL3 infected in THP-1 macrophages using middlebrook 7H9 broth media after 5 days post infection by luciferase reporter gene assay. As to conditions: H37Rv BSL3, THP-1, 120 h. Format: functional.

SMILES strings stand for the structures. pIC50: −log10 of the molar value. ≈ marks a conversion by molar mass, not a printed value. Calls of active or inactive are those of the source. No cut-off for these calls is given here. Some results are limits rather than exact numbers.

Consider `Cc1csc(Nc2ccc(C(C)C)cc2)n1`, for which the remaining at 0.5 h, 1 µM in [1] was 0%. This molecule also had a negative-log IC50 (pIC50) in data set [2] of 8.00.
On the same counts, the results for `Cc1csc(Nc2ccc(OC3CCCC3)cc2)n1` are 10% and 7.15.
Turning to `CCc1ccc(Nc2nc(C)cs2)cc1`, in data set [1], the remaining at 0.5 h, 1 µM was found to be 0%. Further, the pIC50 in [2] was 6.92.
In data set [2], `CCCCc1ccc(Nc2nc(C(C)(C)C(=O)O)cs2)cc1` gave a pIC50 of 6.85. For the same molecule, the half-life in data set [3] is 5 h. The same molecule registered an AUC/dose in [4] of 1.4 µg·h/mL. Moreover, the clearance in [5] was determined as 18 mL/min/kg.
The molecule `Cc1csc(Nc2ccc(CCN(C)C)cc2)n1` gave a pIC50 in [2] of under 4.70.
As for `CCCOc1ccc(Nc2nc(C)cs2)cc1`, the remaining at 0.5 h, 1 µM in [1] was 4%. In addition, the negative logarithm of the IC50 (pIC50) in data set [2] is 6.82.
With `Cc1csc(Nc2ccc(COCC(F)(F)F)cc2)n1`, the remaining at 0.5 h, 1 µM in data set [1] is 1%. Besides, in data set [2], the pIC50 was over 7.40.
On the same counts, the results for `CCC(O)Cc1ccc(Nc2nc(C)cs2)cc1` (stereo not drawn) are 1% and 6.40.
On the same counts, the results for `CCC(C)c1ccc(Nc2nc(C)cs2)cc1` (stereo not drawn) are 0% and over 7.40.
Regarding `CCCCc1ccc(Nc2nc(CC(=O)O)cs2)cc1`, the MIC70 in [6] is 0.16 µM (≈ 0.0465 µg/mL). Further, the pIC50 was 4.25 in data set [7]; 4.04 in [9]; 6.82 in data set [10]; 6.82 in data set [2]; 4.75 in data set [11]. For the same molecule, in data set [8], the result was inactive. In addition, the half-life in data set [3] is 3.1 h. In addition, the AUC/dose in data set [4] amounted to 4.9 µg·h/mL. The same molecule displayed a clearance in data set [5] of 5 mL/min/kg. In [12], the MIC90 is 7.8 µM (≈ 2.27 µg/mL).
The molecule `CCCCc1ccc(Nc2nc(CC(=O)O)c(C)s2)cc1` had a pIC50 in [2] of 7.00. The molecule further had a half-life in data set [3] of 1.1 h. Besides, the AUC/dose in data set [4] is 4.8 µg·h/mL. Further, the clearance in data set [5] was determined as 7 mL/min/kg.
In the case of `CCCCCc1ccc(Nc2nc(C)cs2)cc1`, in data set [1], the remaining at 0.5 h, 1 µM was determined as 3%. The pIC50 in [2] is 7.40.
In turn, `CCCCc1ccc(Nc2nc(C(=O)O)cs2)cc1` had a pIC50 in data set [2] of under 4.70.
Turning to `CCNCc1ccc(Nc2nc(C)cs2)cc1`, in data set [1], the remaining at 0.5 h, 1 µM came out at 0%. The pIC50 in [2] is under 4.70.
For the molecule `Cc1csc(Nc2ccc(OCCO)cc2)n1`, in [1], the remaining at 0.5 h, 1 µM was 73%. The same molecule had a pIC50 in [2] of 5.50.
`CCCCc1ccc(Nc2nc(C(C)C(=O)O)cs2)cc1` (stereo not drawn): in [2], the pIC50 is 6.85. The molecule also gave a half-life in data set [3] of 0.9 h. Moreover, in data set [4], the AUC/dose is 4.8 µg·h/mL. The molecule further yielded a clearance in [5] of 4 mL/min/kg.
On the same counts, the results for `O=C(O)Cc1csc(Nc2ccc(OCCC(F)(F)F)cc2)n1` are 6.57, 1.6 h, 15 µg·h/mL and 1.5 mL/min/kg.
In the case of `CC(C)(C)c1ccc(Nc2nc(CC(=O)O)cs2)cc1`, in data set [6], the MIC70 was determined as 0.16 µM (≈ 0.0465 µg/mL). The negative logarithm of the IC50 (pIC50) in [7] is 4.20; in [9], under 4.00; in [10] it was 7.15; in [13], 5.03; in [2], 7.15; in [11] it was under 4.00. For the same molecule, the result in data set [8] was inactive. For the same molecule, in data set [3], the half-life is 1.1 h. Moreover, the AUC/dose in data set [4] was 24.1 µg·h/mL. This molecule returned a clearance in data set [5] of 4 mL/min/kg. Besides, the MIC90 in data set [12] amounted to 6.3 µM (≈ 1.83 µg/mL).
As to `CCCCc1ccc(Nc2nc(C)cs2)cc1`, the remaining at 0.5 h, 1 µM in data set [1] was 1%. Also, the MIC70 in data set [6] turned out to be 0.04 µM (≈ 0.00986 µg/mL). The pIC50 in data set [7] is under 4.00; in [9], 4.33; in data set [10] it was 7.40; in data set [2] it was over 8.30; in [11], 4.92. Also, the outcome in [8] was inactive. In [12], the MIC90 was 7 µM (≈ 1.72 µg/mL).
On to `CCCCc1ccc(Nc2nc(CC(N)=O)cs2)cc1`, for which the negative-log IC50 (pIC50) in data set [2] is 6.07.
For `CCC(C)c1ccc(Nc2nc(CC(=O)O)cs2)cc1` (racemic), in data set [6], the MIC70 is 0.16 µM (≈ 0.0465 µg/mL). Moreover, the pIC50 in [7] was under 4.00; in data set [9], under 4.00; in data set [10], 7.15; in data set [13] it was 5.03; in [2] it was 7.15; in [11] it was 4.02. In addition, the outcome in data set [8] was inactive. The molecule further showed a half-life in data set [3] of 2.8 h. Moreover, in [4], the AUC/dose is 14.4 µg·h/mL. The molecule also yielded a clearance in data set [5] of 3 mL/min/kg. The MIC90 in data set [12] is 6.3 µM (≈ 1.83 µg/mL).
For `Cc1csc(Nc2ccc(C(C)(C)C)cc2)n1`, in data set [1], the remaining at 0.5 h, 1 µM was 0%. The pIC50 in data set [2] was over 7.40.
Turning to `Cc1ccc(Nc2nc(C)cs2)cc1`, the negative logarithm of the IC50 (pIC50) in data set [2] was under 4.70.
As for `CCCCc1ccc(Nc2nc(CC(=O)O)c(Cl)s2)cc1`, the MIC70 in [6] was determined as 0.39 µM (≈ 0.127 µg/mL). The pIC50 in [7] is 4.27; in data set [9], under 4.00; in data set [10], 7.15; in data set [13], 5.20; in data set [2], 7.15; in data set [11], 5.25. In [8], the outcome was inactive. The molecule also gave a half-life in [3] of 1.1 h. The AUC/dose in data set [4] is 6 µg·h/mL. Besides, the clearance in data set [5] came out at 5 mL/min/kg. For the same molecule, the MIC90 in data set [12] was 12.5 µM (≈ 4.06 µg/mL).
With `Cc1csc(Nc2ccc(C(C)(C)O)cc2)n1`, the remaining at 0.5 h, 1 µM in [1] stood at 12%. The molecule also gave a pIC50 in [2] of 7.22.
`CCCCCCc1ccc(Nc2nc(C)cs2)cc1`: the pIC50 in [2] was 7.30.
In [6], `CO[C@H]1/C=C/O[C@@]2(C)Oc3c(C)c(O)c4c(O)c(c(/C=N/N5CCN(C)CC5)c(O)c4c3C2=O)NC(=O)/C(C)=C\C=C\[C@H](C)[C@H](O)[C@@H](C)[C@@H](O)[C@@H](C)[C@H](OC(C)=O)[C@@H]1C` [RIFAMPIN] returned an MIC70 of 0.08 µM (≈ 0.0658 µg/mL). In [10], this molecule had a pIC50 of 7.52.
